# Screening results: PubChem BioAssay, several laboratories
# A selection: hits, their analogues and other compounds. The true share with any hit is near 6.4%.
# E coli WT exp: growth inhibitors of wild-type E. coli, primary screen, strain BW25113, expanded library, OD600 | OD600 absorbance | growth inhibition, % at 100 µM | 0.15% of 98,000 active;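 active = growth inhibition above about 50% at one test dose, limit read from the data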;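 note: growth measured after 20 h incubation at 37 °C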
# Ecoli tolC: growth inhibitors of E. coli tolC mutant, primary screen, strain BW25113 ΔtolC::kan, 384-well. OD615. 2.2% of 65,000 active. AID 573, 2007. growth inhibition, % at 10 µM (by protocol);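 active = growth inhibition at or above a cutoff equal to the mean over every tested compound plus 3 SD, cut at about 60% in these data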;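 note: growth measured after 20 h incubation at 37 °C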
#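 Material: E. coli BW25113 ΔtolC::kan, tolC deletion mutant strain. Measure: percent growth inhibition. Schedule: 37 °C, 20 h exposure. Doses: single-point testing at 10 µM. Signal: A615 absorbance measurement. Buffer or medium: kanamycin-containing LB broth (50 µg/mL).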
# H69AR growth 86K: proliferation blockers of H69AR lung cancer cells, primary screen, cell-based, human, 86K library. H69AR lung tumor viability, ATP luminescence, 72 h; stronger effect = lower value. viability, % at 10 µM. 6% of 85,000 active. AID 598, 2007;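 active = viability at or below 40%; inactive = viability above 40%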;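 note: multidrug resistant small cell line overexpressing MRP-1 efflux transporter; 100% = mean luminescence of untreated control wells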
# Jurkat tox 60K: cytotoxicity toward Jurkat T cells, primary screen, cytotoxicity control, cell-based, Jurkat E6.1, 60K MLSMR library. Jurkat E6.1 viability, ATP luminescence, 48 h. inhibition, % at 4 µM. 1.2% of 56,000 active. AID 463, 2006;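 active = inhibition above the mean inhibition of all tested compounds plus 3 SD, cut at about 28% in these data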
# Fibroblast inh: antiproliferative effect on LL 47 fibroblasts – human, LL 47 cells, CellTiter-Glo luminescence, primary screen; LL 47 human lung fibroblast viability, ATP luminescence; stronger effect = lower value; viability, % at 10 µM; 1.1% of 85,000 active; AID 719, 2007;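 active = viability at or below 50% in the single dose screen; inactive = viability above 50%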;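 note: compound exposure lasted 72 h before the ATP readout; 100% = median luminescence of untreated cell-only wells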
#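 test system = LL 47 human lung fibroblasts | amount = 1,150 fibroblasts seeded per well | medium = 15% FBS in IMEM | times = overnight cell rest, 72 h compound treatment at 37 °C | measured by = CellTiter-Glo luminescence measuring cellular ATP | read-out = viability percentage against median untreated-cell control | benchmarks = cell-only wells, no compound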
# HUVEC prolif 384: inhibitors of HUVEC proliferation, primary screen, cell-based, 384-well; viability, % at 10 µM (by protocol); AID 648, 2007; 1.1% of 86,000 active; CellTiter-Glo luminescence, 72 h; stronger effect = lower value;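 active = viability at or below 30%; inactive = viability above 30%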;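 note: 100% = median luminescence of DMSO-only cell control wells on each plate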
# Numbers without * were called inactive; · = no result given.
SMILES,E coli WT exp,Ecoli tolC,H69AR growth 86K,Jurkat tox 60K,Fibroblast inh,HUVEC prolif 384
OC(CNCC1CCCO1)Cn1c2ccc(Cl)cc2c2cc(Cl)ccc21 (stereo not drawn),65.0*,·,1.0*,·,2.4*,2.2*
CCC(=O)Nc1nc(-c2ccc3c(c2)OCCO3)cs1,4.0,·,74.2,·,110.3,104.4
CCCCN1CN(S(=O)(=O)c2cccs2)c2nc3ccccc3nc21,-5.0,8.9,·,-0.1,·,·
CCOC(=O)c1nnc(-c2ccc(C)cc2)nc1Sc1cccc(Cl)c1,-20.0,·,33.2*,·,80.6,52.9
COc1ccccc1Nc1nc(N)nc(CSc2ncccn2)n1,0.0,-7.4,87.5,0.7,100.8,89.1
N#Cc1c(N)oc(-c2ccc3c(c2)OCO3)c1-c1ccc2c(c1)OCO2,-3.0,72.3*,22.2*,·,99.4,95.7
O=C(COC(=O)Cc1ccsc1)NCC1CCCCC1,-2.0,·,·,·,·,·
COc1cccc(-c2nnc3n2N=C(c2cc(OC)ccc2OC)CS3)c1,-8.0,·,·,·,·,·
CCOc1cc(C(=O)Nc2ccc(S(=O)(=O)N3CCOCC3)cc2)cc(OCC)c1OCC,-6.0,-29.8,89.8,4.0,91.0,90.6
Cc1cccc(-n2c(=O)[nH]c3c(C(N)=O)nc(-c4ccccc4Cl)nc32)c1,-1.0,10.1,2.5*,1.3,53.2,88.5
COc1ccccc1-n1cnc2cc(NCc3ccco3)ccc21,14.0,36.8,23.1*,57.5*,53.7,63.6
CCOC(=O)CSC1=C(C#N)C(c2ccccc2OCC)C(C(=O)OCC)C(=O)N1 (stereo not drawn),5.0,17.9,91.9,-4.6,92.3,104.7
CCC(C)N(C(=O)Cn1nnc2ccccc21)C(C(=O)Nc1ccc(F)cc1)c1cccc(OC)c1 (stereo not drawn),-11.0,·,·,·,·,·
COc1cccc(CNS(=O)(=O)/C=C/c2ccc3c(c2)OCO3)c1,7.0,·,·,·,·,·
CCOc1ccccc1C1CC(=O)Nc2cc3c(cc21)OCCO3 (stereo not drawn),-5.0,11.5,30.2*,94.6*,61.4,51.0
Cc1ccc(C(=O)c2ccc([N+](=O)[O-])cc2)cc1,11.0,·,98.7,·,104.8,115.7
C=CCSc1n[nH]c(-c2ccc(OCCC)cc2)n1,21.0,33.2,81.5,-5.2,93.1,96.6
CCOc1ccccc1NC(=O)CCSc1nc2n[nH]c(C)c2c(=N)n1-c1ccccc1Cl,-15.0,-3.7,6.5*,·,56.1,51.6
COC(=O)CC1Oc2ccccc2N(Cc2ccccc2)C1=O (stereo not drawn),4.0,19.5,103.8,3.6,103.8,103.3
CCOc1cc(-c2c(C)c(CC)nc(N)c2C#N)ccc1O,7.0,9.0,36.0*,0.9,95.5,91.6
CCCCn1c(NC(=O)c2ccccc2Cl)c(C#N)c2nc3ccccc3nc21,-6.0,99.0*,20.1*,22.4,94.4,54.6
O=C(c1cc(-c2ccncc2)nc2ccc(Br)cc12)N1CCN(c2ccccn2)CC1,-11.0,22.7,21.9*,4.2,93.6,56.6
O=C(CN1CCN(S(=O)(=O)c2ccccc2)CC1)Nc1ccc(Cl)c(Cl)c1,-4.0,·,·,·,·,·
CNc1ccc(C(O)(C(F)(F)F)C(F)(F)F)cc1C(O)(C(F)(F)F)C(F)(F)F,1.0,62.2*,55.9,5.7,96.7,89.7
COc1cc(NC(=O)c2ccc3c(c2)OCO3)ccc1NC(=O)C(C)C,-8.0,-11.1,72.5,98.4*,100.7,92.4
SMILES,E coli WT exp,Ecoli tolC,H69AR growth 86K,Jurkat tox 60K,Fibroblast inh,HUVEC prolif 384
C=C(C)C1Cc2nc(N)nc(C)c2C1 (stereo not drawn),7.0,-15.5,88.6,-6.3,97.8,93.1
CN(C1CCCCC1)S(=O)(=O)c1ccc2c(c1)c(=O)c(C(=O)N1CCc3ccccc3C1)cn2C,-2.0,·,5.9*,·,91.4,93.5
COc1ccc2[nH]c(C)c(CCN(Cc3cccs3)C(=S)Nc3ccc(F)cc3)c2c1,-13.0,·,37.0*,·,100.3,87.8
CC(C)CC(NC(=O)C1CCCCC1)C(=O)N1CCN(c2ccccn2)CC1 (stereo not drawn),4.0,·,·,·,·,·
Cc1sc(NC(=O)c2ccccc2)c(C(=O)NCCN(C)C)c1C,6.0,·,·,·,·,·
O=C1/C(=C/c2cccnc2)Oc2cc(OS(=O)(=O)c3ccc(F)cc3)ccc21,1.0,·,35.3*,·,94.8,94.1
CNC(=O)N(C1=NCC(C)(C)S1)c1ccc(F)c(Cl)c1,7.0,17.7,15.2*,48.6*,81.4,52.3
CCCc1nc(SCC(=O)NCc2ccc3c(c2)OCO3)c2c(=O)n(C)c(=O)n(C)c2n1,·,5.8,12.8*,0.6,102.0,49.9
O=C(c1cnn2c(C(F)(F)F)cc(-c3ccccc3)nc12)N1CCCc2ccccc21,-2.0,·,36.0*,·,90.7,86.8
CCOc1ccc(C(C)=O)cc1COc1ccc(-n2cnnn2)cc1,-11.0,5.6,89.2,1.2,93.4,113.6
CC(C)(C)OC(=O)N1CCC[C@H]1c1nnc(SCc2c(Cl)cccc2Cl)o1,5.0,79.0*,78.5,5.4,92.4,116.8
Cc1ccc2c(c1)cc(CN(Cc1cccs1)C(=O)c1ccco1)c1nnnn12,-7.0,13.1,56.9,1.8,80.5,78.9
Cc1sc2nc(CN(C(=O)NC3CCCCC3)C3CCCC3)[nH]c(=O)c2c1C,·,·,55.6,·,88.5,107.0
CCOC(=O)c1nnc(-c2ccccc2)nc1Sc1ccccc1Cl,-16.0,·,0.6*,·,87.2,61.9
CCN(CC)S(=O)(=O)c1ccc(-c2nnc(SCC(=O)N3CCOCC3)o2)cc1,-12.0,-11.5,85.0,1.8,98.3,92.0
Cc1ccc(NC2=NCC(=O)N2C2CCCC2)c(C)c1,·,·,108.0,·,104.2,105.2
CC(=O)Nc1nc(COc2ccccc2)cs1,12.0,7.0,89.7,9.8,88.6,74.3
CCc1c(C(=O)Nc2ccc(OC)cc2)[nH]c(C)c1C(C)=O,2.0,24.8,26.4*,7.2,92.1,85.5
CN(C)CCOC(C)(c1ccccc1)c1ccccn1 (stereo not drawn),·,-11.3,97.4,·,96.2,99.4
COc1ccc(OC)c(C(C)NC(=O)c2ccco2)c1 (stereo not drawn),-2.0,0.0,21.9*,40.2*,99.5,84.8
CCCN(CCO)Cc1cccc(Br)c1,6.0,-20.0,87.3,5.6,38.2*,87.6
Cc1cc(N2CCOCC2)n2ncc(-c3ccccc3)c2n1,-3.0,·,27.5*,·,81.0,77.0
N#Cc1ccc(NC(=O)Nc2ccc(Cl)cc2)cc1,48.0,89.9*,7.1*,12.7,38.6*,34.6
Cc1ccc(C)c(Oc2nnnn2-c2ccccc2)c1,8.0,14.5,87.2,16.3,95.3,83.2
O=C(CSC1=NCCS1)Nc1ccnc2ccccc12,4.0,6.1,62.2,29.3*,94.5,84.6
c1ccc(CC2CCN(c3nnnn3-c3ccccc3)CC2)cc1,-35.0,75.7*,97.0,-2.2,97.1,117.4
Cc1oc(-c2ccc(Cl)cc2)nc1CN1CCC(C(=O)N2CCN(c3ccccn3)CC2)CC1,·,7.4,65.8,1.2,93.2,55.6
Cc1ccc(C)c(N2CCN(C(=O)c3ccccc3Br)CC2)c1,-8.0,68.9*,84.6,-4.0,97.3,103.8
